Reference: ChEMBL document CHEMBL1649128, “SC29EK, a peptide fusion inhibitor with enhanced alpha-helicity, inhibits replication of human immunodeficiency virus type 1 mutants resistant to enfuvirtide” (Antimicrob Agents Chemother, 2009)
Activity calls are given as the source filed them. The calls are words filed in the database; no cut-off is given here. Non-standard residues stand in square brackets, D forms with d. Nle = CCCC[C@H](N)C(=O)O

Columns and labels:
[1] = test system: Human immunodeficiency virus 1; experiment: Antiviral activity against enfuvirtide-resistant Human immunodeficiency virus 1 NL4-3 harboring gp41 D36G/N43D/S138A mutation by MAGI assay using human HeLa Cd4/LTR-beta-galactosidase cells; type: functional, organism-based
[2] = test system: Human immunodeficiency virus 1; experiment: Antiviral activity against enfuvirtide-resistant Human immunodeficiency virus 1 NL4-3 harboring gp41 D36G/V38A mutation by MAGI assay using human HeLa Cd4/LTR-beta-galactosidase cells relative to HIV1 NL4-3 gp41 D36G mutant; type: functional
[3] = test system: Human immunodeficiency virus 1; experiment: Antiviral activity against enfuvirtide-resistant Human immunodeficiency virus 1 NL4-3 harboring gp41 D36G mutation by MAGI assay using human HeLa Cd4/LTR-beta-galactosidase cells; type: functional, organism-based
[4] = test system: Human immunodeficiency virus 1; experiment: (§1) Antiviral activity against enfuvirtide-resistant Human immunodeficiency virus 1 NL4-3 harboring gp41 D36G/I37K/N126K/L204I mutation and 5-amino-acid deletion in the V4 region of gp120 protein by MAGI assay using human HeLa Cd4/LTR-beta-galactosidase cells by MAGI assay; type: functional, organism-based
[5] = test system: Human immunodeficiency virus 1; experiment: Antiviral activity against enfuvirtide-resistant Human immunodeficiency virus 1 NL4-3 by MAGI assay using human HeLa Cd4/LTR-beta-galactosidase cells relative to HIV1 NL4-3 gp41 D36G mutant; type: functional
[6] = test system: Human immunodeficiency virus 1; experiment: as §1, with “cells relative to HIV1 NL4-3 gp41 D36G mutant” for “cells”; type: functional
[7] = test system: Human immunodeficiency virus 1; experiment: Antiviral activity against enfuvirtide-resistant Human immunodeficiency virus 1 NL4-3 harboring gp41 D36G/V38A mutation by MAGI assay using human HeLa Cd4/LTR-beta-galactosidase cells; type: functional, organism-based
[8] = test system: Human immunodeficiency virus 1; experiment: Antiviral activity against enfuvirtide-resistant Human immunodeficiency virus 1 NL4-3 harboring gp41 D36G/N43D mutation by MAGI assay using human HeLa Cd4/LTR-beta-galactosidase cells; type: functional, organism-based
[9] = test system: Human immunodeficiency virus 1; experiment: Antiviral activity against enfuvirtide-resistant Human immunodeficiency virus 1 NL4-3 by MAGI assay using human HeLa Cd4/LTR-beta-galactosidase cells; type: functional, organism-based; conditions: Human immunodeficiency virus 1, NL4-3, HeLa
[10] = test system: Human immunodeficiency virus 1; experiment: Antiviral activity against enfuvirtide-resistant Human immunodeficiency virus 1 NL4-3 harboring gp41 D36G/N126K mutation by MAGI assay using human HeLa Cd4/LTR-beta-galactosidase cells; type: functional, organism-based
[11] = test system: Human immunodeficiency virus 1; experiment: Antiviral activity against enfuvirtide-resistant Human immunodeficiency virus 1 NL4-3 harboring gp41 D36G/N43D/S138A mutation by MAGI assay using human HeLa Cd4/LTR-beta-galactosidase cells relative to HIV1 NL4-3 gp41 D36G mutant; type: functional
[12] = test system: Human immunodeficiency virus 1; experiment: Antiviral activity against enfuvirtide-resistant Human immunodeficiency virus 1 NL4-3 harboring gp41 D36G/N126K mutation by MAGI assay using human HeLa Cd4/LTR-beta-galactosidase cells relative to HIV1 NL4-3 gp41 D36G mutant; type: functional
[13] = test system: Human immunodeficiency virus 1; experiment: Antiviral activity against enfuvirtide-resistant Human immunodeficiency virus 1 NL4-3 harboring gp41 D36G/N43D mutation by MAGI assay using human HeLa Cd4/LTR-beta-galactosidase cells relative to HIV1 NL4-3 gp41 D36G mutant; type: functional
[14] = test system: Human immunodeficiency virus 1; experiment: Antiviral activity against enfuvirtide-resistant Human immunodeficiency virus 1 NL4-3 by MAGI assay using human HeLa Cd4/LTR-beta-galactosidase cells in presence fresh human serum after 2 hrs; type: functional, organism-based
[15] = test system: Human immunodeficiency virus 1; experiment: Antiviral activity against enfuvirtide-resistant Human immunodeficiency virus 1 NL4-3 by MAGI assay using human HeLa Cd4/LTR-beta-galactosidase cells in presence of 5 to 50% fetal calf serum; type: functional, organism-based
In short: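 MAGI assay against HIV-1 NL4-3 run with FCS at 5, 10, 20 or 50% in the medium. HeLa CD4/LTR-β-galactosidase cells were inoculated at 60 MAGI U/well, cultured 48 h with drug, and X-gal-stained blue cells counted. Each EC50 was determined three times independently, with Student's t test.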

[16] = test system: Human immunodeficiency virus 1; experiment: Antiviral activity against Human immunodeficiency virus 1 NL4-3 assessed as decrease in EC50 by MAGI assay relative to ddC; type: functional, organism-based
In short: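 HeLa CD4/LTR-β-galactosidase (MAGI) cells were seeded at 10^4/well and infected next day with HIV-1 NL4-3 (60 MAGI U/well). They were cultured 48 h with serial drug dilutions in medium containing 5, 10, 20 or 50% FCS, with ddC as the reverse transcriptase inhibitor reference. X-gal-stained blue cells were counted. EC50 is the concentration giving 50% inhibition, determined three times independently.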

Row | Compound | EC50 [1] [µM] | Ratio EC50 [2] | EC50 [3] [µM] | EC50 [4] [µM] | Ratio EC50 [5] | Ratio EC50 [6] | EC50 [7] [µM] | EC50 [8] [µM] | EC50 [9] [µM] | EC50 [10] [µM] | Ratio EC50 [11] | Ratio EC50 [12] | Ratio EC50 [13] | inhibition [14] | inhibition [15] | inhibition [16]
1 | H-WEEWDKKIEEYTKKIEELIKKS-OH | > 1 | 0.4 | 0.686 | 0.252 | 0.3 | 0.4 | 0.289 | 0.114 | 0.217 | > 1 | >1.5 | >1.5 | 0.2 | – | – | –
2 | H-WEEWDKKIEEYTKKIEELIKKSEEQQKKN-OH | 0.0034 | 1.6 | 0.0019 | 0.05 | 1.3 | 26 | 0.003 | 0.0041 | 0.0024 | 0.0027 | 1.8 | 1.4 | 2.2 | Active | Active | –
3 | enfuvirtide | 0.084 | 9.6 | 0.0024 | 0.39 | 6.3 | 163 | 0.023 | 0.049 | 0.015 | 0.0034 | 35 | 1.4 | 20 | Active | inactive | inactive
4 | H-W[Nle]EWDRKIEEYTKKIEELIKKSQEQQEKNEKELKREREREG-OH | 0.0015 | 0.9 | 0.0024 | 0.003 | 0.7 | 1.3 | 0.0022 | 0.0016 | 0.0016 | 0.012 | 0.6 | 5 | 0.7 | – | Active | –
5 | CC[C@H](C)[C@H](NC(=O)[C@H](CC(C)C)NC(=O)[C@H](CO)NC(=O)[C@H](Cc1cnc[nH]1)NC(=O)[C@@H](NC(=O)[C@H](CC(C)C)NC(=O)[C@H](CO)NC(=O)[C@@H](NC(=O)[C@H](Cc1ccc(O)cc1)NC(=O)[C@H](CC(N)=O)NC(=O)[C@H](CC(N)=O)NC(=O)[C@@H](NC(=O)[C@H](CCC(=O)O)NC(=O)[C@H](CCCNC(=N)N)NC(=O)[C@H](CC(=O)O)NC(=O)[C@H](Cc1c[nH]c2ccccc12)NC(=O)[C@H](CCC(=O)O)NC(=O)[C@@H](CCS)NC(=O)[C@@H](N)Cc1c[nH]c2ccccc12)[C@@H](C)CC)[C@@H](C)O)[C@@H](C)CC)C(=O)N[C@@H](CCC(=O)O)C(=O)N[C@@H](CCC(=O)O)C(=O)N[C@@H](CO)C(=O)N[C@@H](CCC(N)=O)C(=O)N[C@@H](CC(N)=O)C(=O)N[C@@H](CCC(N)=O)C(=O)N[C@@H](CCC(N)=O)C(=O)N[C@@H](CCC(=O)O)C(=O)N[C@@H](CCCCN)C(=O)N[C@@H](CC(N)=O)C(=O)N[C@@H](CCC(N)=O)C(=O)N[C@@H](CCC(=O)O)C(=O)N[C@@H](CC(C)C)C(=O)N[C@@H](CC(C)C)C(=O)O | > 1 | 9.7 | 0.052 | > 1 | 4.7 | >19 | 0.504 | > 1 | 0.245 | 0.192 | >19 | 3.7 | >19 | – | – | –
